The source made the active and inactive calls. No cut-off for these calls is given here.
Experiments:
[1] = target: T1, Neutrophil elastase (Homo sapiens) (UniProt P08246); experiment: Inhibition of human neutrophil elastase
T1 sequence (whole entry): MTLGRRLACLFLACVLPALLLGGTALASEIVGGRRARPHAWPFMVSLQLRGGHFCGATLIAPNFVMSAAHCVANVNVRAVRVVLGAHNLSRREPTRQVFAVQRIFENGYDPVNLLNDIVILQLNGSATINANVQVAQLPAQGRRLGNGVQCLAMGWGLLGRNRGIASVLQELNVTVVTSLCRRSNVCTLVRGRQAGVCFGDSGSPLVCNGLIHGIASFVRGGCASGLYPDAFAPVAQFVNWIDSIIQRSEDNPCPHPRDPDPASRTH
How it was run: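 Human elastase (final 70 nM; added from a stock in 0.05 mM sodium acetate/0.5 M NaCl pH 5.50) in 0.1 M HEPES/0.5 M NaCl pH 7.25 at 25 °C. Substrate was methoxysuccinyl-Ala-Ala-Pro-Val p-nitroaniline, with single inhibitor level from DMSO. […] read for 2 min against a DMSO-only hydrolysis control. % inhibition = (1 − v/vo)×100, mean of duplicate or triplicate runs.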

[2] = target: T2, Myeloblastin (Homo sapiens) (UniProt P24158); experiment: Inhibition of human neutrophil proteinase 3
T2 sequence (whole entry): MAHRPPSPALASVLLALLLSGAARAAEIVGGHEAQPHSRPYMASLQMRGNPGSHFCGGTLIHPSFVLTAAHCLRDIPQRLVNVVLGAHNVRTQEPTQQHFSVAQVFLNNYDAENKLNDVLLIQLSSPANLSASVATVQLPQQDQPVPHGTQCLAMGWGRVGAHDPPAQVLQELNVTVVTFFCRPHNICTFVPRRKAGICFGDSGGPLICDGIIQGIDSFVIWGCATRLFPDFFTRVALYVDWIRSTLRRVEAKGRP
How it was run: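 Human proteinase 3 (final 34.5 nM; added from a stock in 0.1 M phosphate pH 6.50) in 0.1 M HEPES/0.5 M NaCl pH 7.25 at 25 °C. Thiobenzyl ester substrate Boc-Ala-Ala-NVa-SBzl, with 5,5′-dithio-bis(2-nitrobenzoic acid) from DMSO and single inhibitor level from DMSO. Absorbance followed at […] for 2 min against an uninhibited hydrolysis control. % inhibition = (1 − v/vo)×100, duplicate or triplicate mean.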

Row | inhibition [1] | inhibition [2] | Structure (SMILES)
1 | inactive | inactive | CCN1CN(Cc2cn(CC(=O)c3ccccc3F)nn2)S(=O)(=O)N1CC
2 | inactive | inactive | CCN1CN(Cc2cn(CC(=O)c3cccs3)nn2)S(=O)(=O)N1CC
3 | inactive | inactive | CCN1CN(Cc2cccc(NC(=O)c3cccc(OC)c3)c2)S(=O)(=O)N1CC
4 | Active | inactive | CCN1C(=O)N(C(Cc2ccccc2)C(=O)Nc2ccccc2NC(=O)OCC(C)C)S(=O)(=O)N1CC (stereo unspecified)
5 | inactive | inactive | CCN1CN(Cc2cccc(NC(=O)CCOC)c2)S(=O)(=O)N1CC
6 | inactive | inactive | CCN1CN(Cc2cccc(NC(=O)c3ccccc3)c2)S(=O)(=O)N1CC
7 | inactive | inactive | CCN1CN(Cc2cccc(NC(=O)NCCc3ccccc3)c2)S(=O)(=O)N1CC
8 | inactive | inactive | CCN1CN(Cc2cccc(NC(=O)c3cccc(Oc4ccccc4)c3)c2)S(=O)(=O)N1CC
